The subject of one test is A549. As to the kind of experiment: Anticancer activity against human A549 cells incubated for 72 hrs by WST1 assay. The test is classed as functional, cell-based. In short, it runs like this:
(§1)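 Cells (0.5–1.7x10³ per well) seeded in RPMI + 10% FBS the day before dosing. Endpoint: WST-1 reagent added, 4 h further incubation at 37 °C, 5% CO₂, then absorbance read at 450–690 nm. IC50 derived from these readouts.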
(Tetrazolium assays rely on reduction of a dye to a coloured formazan, in cell work by metabolically active cells.)

Test [1] can be described thus: Anticancer activity against human H460 cells incubated for 72 hrs by WST1 assay. The test is classed as functional, cell-based, NCI-H460. The procedure, abridged:
as §1

The test system of another test is MCF7. Briefly: Anticancer activity against human MCF7 cells incubated for 72 hrs by WST1 assay. The format is functional, cell-based. The procedure, abridged: as §1
A short description of test [2]: Anticancer activity against human OVCAR3 cells incubated for 72 hrs by WST1 assay. The format is functional, cell-based, OVCAR-3. The procedure, abridged:
as §1

Test [3] in a line: Anticancer activity against human PC3 cells incubated for 72 hrs by WST1 assay. The test is classed as functional, cell-based, PC-3. In short, it runs like this: as §1
The test system of another test is MDA-MB-231. Briefly: Anticancer activity against human MDA-MB-231 cells incubated for 72 hrs by WST1 assay. The format is functional, cell-based. In short, it runs like this:
as §1

[4] abbreviates: Homo sapiens, A549, 72 h, read-out: IC50.
Setting [5] is: Homo sapiens, NCI-H460, 72 h, read-out: IC50.
Setting [6] is: Homo sapiens, MCF7, 72 h, read-out: IC50.
The mark [7] stands for this setting: Homo sapiens, OVCAR-3, 72 h, read-out: IC50.
The mark [8] stands for this setting: Homo sapiens, PC-3, 72 h, read-out: IC50.
Setting [9] is: Homo sapiens, MDA-MB-231, 72 h, read-out: IC50.

Structures are written as SMILES. Some results are limits rather than exact numbers.

By IC50 is commonly meant the midpoint of a concentration-inhibition curve. With `CCCCCCCCCCCCCC/N=c1\nc(N)c2ncn(Cc3ccccc3)c2c(N)n1`, the IC50 turned out to be 4.25 µM in the test with A549 (setting [4]); 6.75 µM in test [1] (setting [5]); 4.1 µM in the test with MCF7 (setting [6]); 5.5 µM in test [2] (setting [7]); 4.2 µM in test [3] (setting [8]); 5.85 µM with MDA-MB-231 (setting [9]).
As to `CC/N=c1\nc(N)c2nc[nH]c2c(N)n1`, the IC50 is 38 µM in the test with A549 (setting [4]); 22 µM in test [1] (setting [5]); above 100 µM with MCF7 (setting [6]); “Not Active” in test [2] (ovcar-3); above 100 µM in test [3] (setting [8]); “Not Active” in the test on MDA-MB-231 (mda-mb-231).
As to `CCCCCCCC/N=c1\nc(N)c2ncn(Cc3ccccc3)c2c(N)n1`, the 50% inhibitory concentration (IC50) came out at 3.83 µM with A549 (setting [4]); 7.45 µM in test [1] (setting [5]); 4.55 µM in the test on MCF7 (setting [6]); 4.98 µM in test [2] (setting [7]); 5.93 µM in test [3] (setting [8]); 4.75 µM in the test with MDA-MB-231 (setting [9]).
As to `CCCCCCCC/N=c1\nc(N)c2ncn(Cc3ccc(OC)cc3)c2c(N)n1`, the IC50 amounted to 5.7 µM in the test on A549 (setting [4]); 4.2 µM in test [1] (setting [5]); 3.8 µM with MCF7 (setting [6]); 3.75 µM in test [2] (setting [7]); 5.9 µM in test [3] (setting [8]); 2.55 µM in the test on MDA-MB-231 (setting [9]).
Turning to `CCCCCCCCCCCCCCCCCC/N=c1\nc(N)c2ncn(Cc3ccccc3)c2c(N)n1`, the IC50 in the test on A549 (setting [4]) was 5.3 µM; in test [1] (setting [5]) it was 5.4 µM; in the test with MCF7 (setting [6]) it was 8.3 µM; in test [2] (setting [7]), 4.95 µM; in test [3] (setting [8]) it was 5.45 µM; in the test with MDA-MB-231 (setting [9]), 5.4 µM.
For `Nc1n/c(=N\CCCCc2ccccc2)nc(N)c2c1ncn2Cc1ccccc1`, the concentration for half-maximal inhibition (IC50) in the test on A549 (setting [4]) was 15.3 µM; in test [1] (setting [5]), 18.8 µM; in the test on MCF7 (setting [6]), 8.8 µM; in test [2] (setting [7]) it was 37.3 µM; in test [3] (setting [8]) it was above 75 µM; with MDA-MB-231 (setting [9]), 16.6 µM.
As for `CCCCCCCCCCCCCCCCCC/N=c1\nc(N)c2nc[nH]c2c(N)n1`, the half-inhibitory concentration (IC50) in the test on A549 (setting [4]) stood at 1.85 µM; in test [1] (setting [5]), 1.75 µM; in the test with MCF7 (setting [6]), 3.53 µM; in test [2] (setting [7]) it was 3.1 µM; in test [3] (setting [8]), 2.61 µM; with MDA-MB-231 (setting [9]), 1.43 µM.
With `CCCCCCCCCC/N=c1\nc(N)c2ncn(Cc3ccccc3)c2c(N)n1`, the IC50 with A549 (setting [4]) turned out to be 1.8 µM; in test [1] (setting [5]) it was 3.2 µM; in the test on MCF7 (setting [6]), 1.4 µM; in test [2] (setting [7]), 3.95 µM; in test [3] (setting [8]), 5.15 µM; in the test with MDA-MB-231 (setting [9]), 2.05 µM.
On to `CCCCCCCC/N=c1\nc(N)c2ncn(Cc3ccc(F)cc3)c2c(N)n1`, for which the IC50 in the test with A549 (setting [4]) stood at 5.9 µM; in test [1] (setting [5]), 4.7 µM; with MCF7 (setting [6]) it was 3 µM; in test [2] (setting [7]) it was 4.3 µM; in test [3] (setting [8]), 3.8 µM; with MDA-MB-231 (setting [9]), 3.6 µM.
For the compound `Nc1n/c(=N\CCc2ccccc2)nc(N)c2c1ncn2Cc1ccccc1`, the IC50 with A549 (setting [4]) worked out at 20.4 µM; in test [1] (setting [5]), 36.6 µM; with MCF7 (setting [6]) it was 10.4 µM; in test [2] (setting [7]), 31.7 µM; in test [3] (setting [8]), 13.1 µM; in the test with MDA-MB-231 (setting [9]) it was 17.9 µM.
On to `CCCCCCCC/N=c1\nc(N)c2nc[nH]c2c(N)n1`, for which the half-inhibitory concentration (IC50) result (with A549 (a549); in test [1] (nci-h460); with MCF7 (mcf7); in test [2] (ovcar-3); in test [3] (pc-3); in the test on MDA-MB-231 (mda-mb-231)) was “Not Active” each time.

The values are drawn from ChEMBL document CHEMBL3797173, “Synthesis, anticancer activity, and SAR analyses of compounds containing the 5:7-fused 4,6,8-triaminoimidazo[4,5-e][1,3]diazepine ring system” (Bioorg Med Chem, 2016).
